Reference: publication PMC6435032 (Cancer prevention research (Philadelphia, Pa.), 2018)

Tests used:
NQO1 [1] = conditions: Sprague-Dawley rats; cited from earlier work
[2] = tested on: NAD(P)H quinone oxidoreductase (NQO1); experiment: NQO1 activity in liver tissue of ACI rats; format: in vivo; conditions: EB 1 mg/kg/day sc, 4 days, vs vehicle
[3] = tested on: NAD(P)H quinone oxidoreductase (NQO1); experiment: NQO1 activity in mammary gland of ACI rats; format: in vivo; conditions: 4 days
Outline: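 Female ACI rats (n=6/group) were dosed 4 days: EB 1 mg/kg/day sc, alone or with the test compound at 80 mg/kg/day sc or extracts at 2 g/kg/day by gavage. Sesame oil or corn oil/PEG was the vehicle. Frozen mammary tissue was homogenized; NQO1 activity was read at 610 nm in clear supernatant (30 µg protein). Results are fold induction relative to control; mean ± SEM.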

CYP1A1 [4] = experiment: CYP1A1 mRNA expression in mammary tissue, RT-qPCR; format: in vivo; conditions: ACI rats, 4 days
Outline: (§1)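 Female ACI rats (5 weeks old, acclimated 1 week, phytoestrogen-free AIN-76A diet, n=6/group) received sc EB 1 mg/kg/day, sc test compound 80 mg/kg/day or gavaged extracts 2 g/kg/day for 4 days. Vehicles were sesame oil sc, or 50% corn oil with 50% PEG/H2O by gavage. Rats were killed day 5; mammary mRNA was measured by TaqMan RT-qPCR with ACTB probe; mean ± SEM, ANOVA/Dunnett or t-test.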

CYP1B1 [5] = experiment: CYP1B1 mRNA expression in mammary tissue, RT-qPCR; format: in vivo; conditions: ACI rats, 4 days
Outline: as §1

P450 3A4 [6] = conditions: HepG2 cells; cited from earlier work
[7] = tested on: estrogen oxidative metabolism; conditions: MCF-10A cells; cited from earlier work
[8] = format: in vivo; conditions: ACI rats after GG or GI 2 g/kg/day gavage + EB for 4 days
Outline: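 Female ACI rats (n=6/group) got extracts 2 g/kg/day by gavage plus sc EB 1 mg/kg/day for 4 days. Serum, liver and mammary homogenates (70% aqueous methanol, 0.1% formic acid) were spiked with naringenin internal standard and protein-precipitated with ice-cold ACN. Supernatant was dried, taken up in 20% ACN and analysed by UHPLC-MS/MS, negative ESI, SRM. Extracts were run at 10 μg/mL in 50% methanol.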

[9] = tested on: estrogen oxidative metabolism (2-MeOE1); experiment: 2-MeOE1 in serum by LC-MS/MS; format: in vivo; conditions: ACI rats, 4 days, co-administered with EB 1 mg/kg/day; GG, GI 2 g/kg/day, LicA 80 mg/kg/day
CYP1A1 [10] = format: cell-based, human; conditions: MCF-10A cells, compound 20 µM, 24 h; for Increase of CYP1A1 expression: relative to control
XRE-luciferase reporter = conditions: HepG2 cells; cited from earlier work
E2/E1 levels = E2/E1 levels in serum by LC-MS/MS; format: in vivo; conditions: ACI rats, 4 days, co-administered with EB
[11] = LicA metabolites in serum, liver and mammary gland, UHPLC-MS/MS; format: in vivo; conditions: ACI rats, sc administration of LicA
Outline: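 ACI rats got the test compound sc at 80 mg/kg/day with EB 1 mg/kg/day sc for 4 days and were killed day 5. Serum, and liver or mammary homogenates in 70% aqueous methanol with 0.1% formic acid, were spiked with naringenin. They were precipitated with ice-cold ACN (15 min, 13000 x g, 4 °C), dried under nitrogen and reconstituted in 20% ACN. Metabolites were profiled by UHPLC-MS/MS on C18.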

P450 1A2 = conditions: cited from earlier work
CYP1B1 [12] = format: cell-based, human; conditions: MCF-10A cells, compound 20 µM, 24 h; for Induction of CYP1B1 expression: relative to control
P450 3A4 [13] = conditions: cited from earlier work
NQO1 [14] = conditions: cited from earlier work
CYP1A1 [15] = conditions: female Sprague-Dawley rats; cited from earlier work
NQO1 [16] = conditions: previous in vitro studies; cited from earlier work
NQO1 [17] = conditions: Sprague-Dawley rats; cited from earlier work; remark: listed apart in the source
[18] = with EB, GG, GI 2 g/kg/day, LicA 80 mg/kg/day

**Q.** With `O=c1cc(-c2ccc(Br)cc2)oc2ccccc12` [4’bromoflavone] as the molecule, how does the “NQO1 induction in liver tissues” value (NQO1 [1]) read?
**A.** significant NQO1 induction

**Q.** With `C[C@]12CC[C@@H]3c4ccc(OC(=O)c5ccccc5)cc4CC[C@H]3[C@@H]1CC[C@@H]2O` [EB, estradiol benzoate, reference compound] as the molecule, how does the “Effect of EB alone on NQO1 activity in liver tissue” value [2] read?
**A.** did not affect the NQO1 activity significantly

**Q.** And the “Effect of EB on NQO1 activity in the mammary gland” value ([3]; EB 1 mg/kg/day, vs vehicle)?
**A.** slightly reduced

**Q.** And the “CYP1A1 expression in mammary tissue, fold lower than the vehicle control group” value (CYP1A1 [4]; EB 1 mg/kg/day)?
**A.** 3 fold

**Q.** What about the “CYP1B1 expression in mammary tissue, fold lower than the vehicle control group” value (CYP1B1 [5]; EB 1 mg/kg/day) of the same molecule?
**A.** 5 fold

**Q.** Which “P450 3A4 gene expression” value (P450 3A4 [6]) does the source give for `C=CC(C)(C)c1cc(/C=C/C(=O)c2ccc(O)cc2)c(OC)cc1O` [LicA, licochalcone A] here?
**A.** decreased

**Q.** What about the “Effect on estrogen oxidative metabolism” value [7] of the same molecule?
**A.** inhibited

**Q.** And the “Presence in liver and mammary tissues (qualitative)” value (“Presence” below) [8]?
**A.** available

**Q.** And the “Reduction of 2-MeOE1 in serum, of the EB treatment group” value [9]?
**A.** ~70%

**Q.** What about the “CYP1A1 expression, fold lower than basal levels” value (CYP1A1 [10]) of the same molecule?
**A.** 34 fold

**Q.** What about the XRE-luciferase reporter activity (XRE-luciferase reporter) of the same molecule?
**A.** inhibited

**Q.** And the “Effect on E2/E1 levels in serum” value (E2/E1 levels)?
**A.** only slightly influenced

**Q.** And the “GSH conjugate in the liver” value [11]?
**A.** major metabolite

**Q.** What about the “GSH conjugate in the serum and mammary tissues” value [11] of the same molecule?
**A.** minor metabolite

**Q.** What about the “Main metabolism in serum, liver and mammary tissues” value [11] of the same molecule?
**A.** glucuronidation reactions dominated

**Q.** What about the “Sulfation in mammary tissue” value [11] of the same molecule?
**A.** not detectable

**Q.** And the “Sulfation in serum and liver” value [11]?
**A.** minor

**Q.** And the “Inhibition of P450 1A2 activity” value (P450 1A2)?
**A.** moderately inhibited

**Q.** And the “Induction of NQO1 activity in mammary tissue” value ([3]; co-treatment with EB, GG, GI 2 g/kg/day, LicA 80 mg/kg/day)?
**A.** No induction

**Q.** What about the “Upregulation of CYP1A1 in mammary tissue compared to the EB treatment group” value (CYP1A1 [4]; [18]) of the same molecule?
**A.** no statistical difference

**Q.** And the “CYP1B1 expression, fold lower than basal levels” value (CYP1B1 [12])?
**A.** 10 fold

**Q.** And the “Down-regulation of CYP1B1 expression in mammary tissue compared to the EB treatment group” value (CYP1B1 [5]; [18])?
**A.** no statistical difference

**Q.** And the “Inhibition of P450 3A4 activity” value (P450 3A4 [13])?
**A.** moderately inhibited

**Q.** Which “Induction of NQO1 activity in in vivo models” value (NQO1 [14]) does the source give for `O=C(/C=C/c1ccc(O)cc1)c1ccc(O)cc1O` [LigC, isoliquiritigenin] here?
**A.** didn’t induce

**Q.** What about the “Effect on estrogen oxidative metabolism” value [7] of the same molecule?
**A.** increase

**Q.** And the “Presence” value [8]?
**A.** available

**Q.** What about the “Increase of CYP1A1 expression” value (CYP1A1 [10]) of the same molecule?
**A.** 4 fold

**Q.** And the “Inhibition of P450 1A2 activity” value (P450 1A2)?
**A.** weakly

**Q.** And the “Increase of CYP1A1 levels in mammary tissues” value (CYP1A1 [15])?
**A.** 6.84 fold

**Q.** What about the “Induction of CYP1B1 expression” value (CYP1B1 [12]) of the same molecule?
**A.** 2.5 fold

**Q.** What about the “Inhibition of P450 3A4 activity” value (P450 3A4 [13]) of the same molecule?
**A.** weakly

**Q.** With `O=C1C[C@@H](c2ccc(O)cc2)Oc2cc(O)ccc21` [LigF, liquiritigenin] as the molecule, how does the “Effect on estrogen oxidative metabolism” value [7] read?
**A.** no effect

**Q.** And the “Presence” value [8]?
**A.** available

**Q.** And the “Increase of CYP1A1 expression” value (CYP1A1 [10])?
**A.** did not affect

**Q.** And the “Effect on NQO1 activity in vitro” value (NQO1 [16])?
**A.** no effect

**Q.** What about the “Induction of CYP1B1 expression” value (CYP1B1 [12]) of the same molecule?
**A.** 2 fold

**Q.** For `CC1(C)C=Cc2c(ccc3c2OC[C@@H](c2ccc(O)cc2O)C3)O1` [glabridin], which “Presence” value [8] is on record?
**A.** not detected

**Q.** What about the “Inhibition of P450 1A2 activity” value (P450 1A2) of the same molecule?
**A.** weakly

**Q.** What about the “Inhibition of P450 3A4 activity” value (P450 3A4 [13]) of the same molecule?
**A.** weakly

**Q.** For `COc1cc(O)c(CC=C(C)C)c(O)c1C(=O)/C=C/c1ccc(O)cc1` [xanthohumol], which “NQO1 induction in the mammary gland” value (NQO1 [17]) is on record?
**A.** no NQO1 induction

**Q.** What about the “NQO1 induction in liver tissues” value (NQO1 [1]) of the same molecule?
**A.** significant NQO1 induction
